Source: PubChem BioAssay (several laboratories)
The list is not random: actives were taken first. Their share in the collection is about 1.7%.
TPT1 inhibitor = blocks Candida albicans tRNA 2'-phosphotransferase; recombinant caTPT1, FP RNA substrate dephosphorylation; inhibition, % at 5 µM; 300,000 compounds, 0.81% hits; AID 1962;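 active = inhibition above the mean of all tested compounds plus 3 SD, set per screening campaign, cut at about 24% in these data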;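 note: plate controls were DMSO alone for no effect and ferristatin control at 100 nM for full effect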
CSN inh = CSN deneddylation inhibition. Q92905. inhibition, % at 12.5 µM. Purified CSN, SCF-Nedd8-OG deneddylation, fluorescence polarization. 360,000 compounds, 0.38% hits;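 active = pattern-corrected inhibition above about 35%, with an unprinted fluorescence ratio check between 0.5 and 1.5, limit read from the data, passing the limit was not always enough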;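 note: 0% = enzyme with substrate and 100% = substrate without enzyme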
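Assay system: purified human Csn5 enzyme expressed in HEK293T cells; measure: % inhibition; also added: SCFSkp2-Nedd8OG substrate at 10 nM final; technique: fluorescence polarization; times: reaction 90 min, room temperature; medium: Tris buffer pH 7.5, NaCl, DTT, Tween-20, trehalose, ovalbumin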
HNF4A DNA FP = change in binding of human HNF4 alpha to DNA. P41235. HNF4a-FITC DNA binding, fluorescence polarization, 1 h. activity change, % at 10 µM. 360,000 compounds, 0.3% hits; in the data active = activity change above about 30%, passing the limit was not always enough
Target sequence (P41235 whole entry, looked up): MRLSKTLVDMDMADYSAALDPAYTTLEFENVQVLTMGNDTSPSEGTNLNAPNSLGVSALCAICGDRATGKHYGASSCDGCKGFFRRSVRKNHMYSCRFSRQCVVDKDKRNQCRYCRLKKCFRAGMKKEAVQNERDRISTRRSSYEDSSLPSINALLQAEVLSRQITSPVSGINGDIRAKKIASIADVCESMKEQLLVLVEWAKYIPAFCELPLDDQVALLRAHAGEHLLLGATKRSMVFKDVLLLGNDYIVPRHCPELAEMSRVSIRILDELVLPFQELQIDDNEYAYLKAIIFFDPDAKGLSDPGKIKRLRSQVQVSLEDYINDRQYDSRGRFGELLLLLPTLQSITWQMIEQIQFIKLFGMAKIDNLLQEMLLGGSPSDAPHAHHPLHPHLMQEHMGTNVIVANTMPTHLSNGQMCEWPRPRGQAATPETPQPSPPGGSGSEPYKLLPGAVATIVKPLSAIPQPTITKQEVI
IDE cell activ = IDE (human) activation, cell-based; activation, % at 5.96 µM; 340,000 compounds, 0.073% hits; P14735; HEK cells, FAbeta-B cleavage, fluorescence polarization; 0% vehicle, 100% cell-free pure enzyme wells;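 active = activation above the mean of all tested compounds plus 3 SD, set per screening campaign, cut at about 17% in these data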
IDE inh = inhibits human insulin-degrading enzyme in HEK cells; P14735; FAbetaB cleavage, fluorescence polarization; inhibition, % at 5.59 µM; 320,000 compounds, 0.41% hits; AID 434962;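 active = percent inhibition above the average of all tested compounds plus 3 SD, set per screening campaign, cut at about 16% in these data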;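 note: IDE supplied by intact live HEK cells; FP after avidin binding of uncleaved biotin substrate so inhibition keeps polarization high; 0% = DMSO wells and 100% = 60 µM reference IDE inhibitor Ii1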
Rpn11 block = inhibitors of human proteasome Rpn11 | O00487 | human 26S proteasome, Ub4-pepOG fluorescence polarization; 20S core pre-blocked with epoxomicin | inhibition, % at 20 µM | 360,000 compounds, 0.59% hits;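 active = inhibition at 20 µM, scaled to each plate's controls, above about 33%, limit read from the data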
TPT1 inh confirm = confirmation of Candida albicans TPT1 inhibitors. AID 2149. inhibition, % at 5 µM. 2,400 compounds, 74% hits. shares compounds with TPT1 inhibitor. recombinant caTPT1, fluorescence polarization, RNase T1 coupled;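 active = inhibition above the primary screen limit, the mean inhibition of all tested compounds plus 3 SD, cut at about 25% in these data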
RNase T1 inh = RNase T1 inhibition in TPT1 counter-screen | AID 2153 | RNase T1 cleavage, fluorescence polarization, 1536-well | 2,400 compounds, 83% hits | shares compounds with TPT1 inhibitor | inhibition, % at 5 µM;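 active = inhibition above the solvent-only control well mean plus 3 SD, limit set per screening run, cut at about 23% in these data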;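 note: plate controls were DMSO wells with enzyme for no effect and wells without RNase T1 for full effect; inhibitors block cleavage so intact labeled substrate keeps polarization high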
Target sequence (P00651 whole entry, looked up): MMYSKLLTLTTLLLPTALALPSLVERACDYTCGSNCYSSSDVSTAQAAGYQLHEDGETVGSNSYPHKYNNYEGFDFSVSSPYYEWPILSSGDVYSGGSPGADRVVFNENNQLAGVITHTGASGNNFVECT
IDE inh confirm = confirmation of human insulin-degrading enzyme inhibitors in cells. 1,200 compounds, 51% hits. shares compounds with IDE inh. inhibition, % at 5.59 µM. HEK cells, FAbetaB cleavage, fluorescence polarization;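 active = mean inhibition across triplicate wells above the cutoff set by the earlier primary insulin-degrading enzyme screen, cut at about 16% in these data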;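 note: 0% = DMSO wells and 100% = 60 µM reference IDE inhibitor Ii1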
HEK293 tox = kills HEK cells in IDE inhibitor counter-screen. shares compounds with IDE inh. 1,200 compounds, 28% hits. inhibition, % at 5.59 µM. HEK293 cytotoxicity, ATP luminescence. AID 449730; in the data active = inhibition above about 22%;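 note: 0% = vehicle wells and 100% = reference cytotoxic drug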
Rpn11 confirm = Rpn11 inhibition confirmation, single concentration; shares compounds with Rpn11 block; purified human 26S proteasome, Ub4-pepOG fluorescence polarization; proteasome pretreated with epoxomicin; inhibition, % at 20 µM; 1,900 compounds, 29% hits; AID 602318
MMP-2 inh = blocks human MMP-2, flagging nonselective RPN11 hits | recombinant MMP-2, FRET peptide cleavage fluorescence | shares compounds with Rpn11 block | inhibition, % at 20 µM | AID 602330 | 1,900 compounds, 4% hits;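 note: human MMP-2 activated beforehand with APMA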
Thrombin inh = thrombin (bovine) inhibition counter-screen; AID 602333; bovine thrombin cleavage of Ub4-pepOG, fluorescence polarization; shares compounds with Rpn11 block; inhibition, % at 20 µM; 1,900 compounds, 13% hits;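 active = mean inhibition at least 40% at 20 µM, or signal 3 deviations below plate average, so some actives read negative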;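 note: plate controls were thrombin with DMSO for no effect and buffer wells lacking thrombin for full effect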
The depositor's hits bear a star; i = inactive; nt = no result given; + = active, no number. Cut-off read from the data, not from the text of the source, unless noted: active = inhibition above about 40%; inactive = the rest.

SMILES	TPT1 inhibitor	CSN inh	HNF4A DNA FP	IDE cell activ	IDE inh	Rpn11 block	TPT1 inh confirm	RNase T1 inh	Rpn11 confirm	MMP-2 inh	Thrombin inh	others
Cc1cc(C(=O)O)ccc1-n1c(C)cc(/C=C(/C#N)C(=O)Nc2ccccc2)c1C	-3.4	-7.2	0.2	nt	1.2	-4.9	nt	nt	nt	nt	nt
COC(=O)C1=C(C)N=c2s/c(=C/c3ccoc3)c(=O)n2C1c1ccccc1 (stereo not given)	58.1*	57.9*	45.3*	-9.5	27.8*	107.4*	61.3*	72.7*	47.9*	-15.2	47.4*	IDE inh confirm=28.6*;HEK293 tox=14.0
CCOC(=O)Cc1csc(NC(=O)c2sc3nc4ccc(C)cc4cc3c2N)n1	25.6*	-1.5	37.9*	-4.3	-1.9	60.8*	51.3*	62.1*	76.7*	-42.3	40.6*
Cc1ccc(S(=O)(=O)Nc2cc(C)cn(Cc3ccc(F)cc3)c2=O)cc1	24.5*	18.5	17.7	-1.6	3.5	60.5*	35.7*	47.0*	33.0	-19.0	58.5*
COc1ccc(S(=O)(=O)N2CCOCC2)cc1C(=O)N(C)Cc1ccco1	nt	-1.9	-5.2	6.8	-5.6	-1.8	nt	nt	nt	nt	nt
O=C(COc1ccc([N+](=O)[O-])cc1)Nc1nnc(-c2cccnc2)s1	5.2	-0.2	-15.7	-7.3	-3.1	4.1	nt	nt	nt	nt	nt
CCCC(=O)Nc1nnc(S(=O)(=O)N(CC)c2ccccc2)s1	-0.3	3.8	0.3	-3.3	-1.3	0.7	nt	nt	nt	nt	nt
COc1cc(/C=C/c2nc3ccccc3c(=O)[nH]2)cc(Br)c1O	49.8*	38.2*	35.4	-156.8	43.9*	108.6*	79.3*	78.0*	42.9*	-23.4	19.4	IDE inh confirm=143.4*;HEK293 tox=12.8
Cc1sc2nc(CSC(C)C(=O)Nc3ccc(C#N)cc3)[nH]c(=O)c2c1C (stereo not given)	28.7*	7.1	20.0	-2.8	0.6	45.5*	37.6*	49.3*	32.2	-11.3	29.2
CCCCCC/C(C)=C1/SC(=S)NC1=O	51.2*	23.1	21.5	-1.4	15.8	47.6*	13.0	18.6	3.3	17.9	5.0
COc1ccc(-c2cc(C(=O)N(C)Cc3ccc(F)cc3)c3ccccc3n2)cc1OC	-0.1	3.0	1.1	5.6	0.9	-7.8	nt	nt	nt	nt	nt
COc1ccc(Nc2ccccc2N)cc1	36.6*	5.2	34.9	6.4	-0.5	52.5*	27.1*	35.1*	26.1	-1.6	17.0
CCOc1ccc2nc(NC3=NC(c4ccc(OC)cc4)CC(=O)N3)nc(C)c2c1 (stereo not given)	25.6*	12.8	13.7	1.4	4.0	+	17.9	24.7*	44.3*	i	-5.0
CCN1CCN(S(=O)(=O)c2ccc(C(=O)Nc3sc4c(c3C(N)=O)CCN(CC)C4)cc2)CC1	95.6*	16.1	28.2	-2.2	1.0	59.1*	114.9*	118.3*	2.2	-51.7	-1.6
CCOC(=O)c1ccc(/C=C2/C=C(c3ccccc3)N(c3ccc(Cl)c(C(=O)O)c3)C2=O)cc1	61.9*	29.5	-12.0	-7.3	16.6*	68.1*	74.4*	80.2*	155.7*	-46.7	152.5*	IDE inh confirm=44.4*;HEK293 tox=84.1*
c1cc(Nc2cccc3nccnc23)c2nccnc2c1	25.3*	13.6	7.3	-6.5	4.6	34.0*	24.8*	35.1*	30.6	-43.3	25.8
COc1cccc(/C=C2\Oc3cc(OCC(=O)N4CCCC4)ccc3C2=O)c1OC	-1.4	-7.7	-3.1	2.2	2.9	2.2	nt	nt	nt	nt	nt
O=C(OCc1ccccc1F)c1cc2ccccc2cc1O	-1.2	-3.2	1.4	1.6	0.6	-2.6	nt	nt	nt	nt	nt
COc1cc(OC)cc(-c2nnc(SCC(=O)Nc3cccc(C(=O)O)c3)s2)c1	-3.9	1.6	-2.9	1.1	2.1	2.7	nt	nt	nt	nt	nt
Cc1nc(Nc2ccc(Cl)cc2Cl)sc1C(=O)Nc1ccccc1	-2.6	-0.8	-0.9	-0.7	6.1	5.6	nt	nt	nt	nt	nt
CCOC1=C/C(=C/c2c(N)n3nc(S(=O)(=O)CC)sc3nc2=O)C=CC1=O	28.0*	33.1	21.6	-113.9	21.8*	73.7*	56.3*	58.6*	65.0*	-8.4	46.2*	IDE inh confirm=112.3*;HEK293 tox=6.2
c1ccc(CN=C2NN=C(c3ccccc3)CS2)cc1	5.3	3.2	-1.4	1.8	-0.4	7.5	nt	nt	nt	nt	nt
O=[N+]([O-])c1ccc(N/N=C/c2ccc[nH]2)cc1	64.4*	15.6	33.8	2.5	4.1	66.6*	64.8*	75.5*	51.0*	30.2	34.2
CCc1cc(-c2n[nH]c(C)c2-c2ccccc2Cl)c(O)cc1OC	-3.6	-0.6	1.3	1.9	-2.2	-9.3	nt	nt	nt	nt	nt
Cc1ccc(C=C2C=C(c3ccccc3)OC2=O)cc1	nt	3.9	-0.8	nt	nt	9.5	nt	nt	nt	nt	nt
SMILES	TPT1 inhibitor	CSN inh	HNF4A DNA FP	IDE cell activ	IDE inh	Rpn11 block	TPT1 inh confirm	RNase T1 inh	Rpn11 confirm	MMP-2 inh	Thrombin inh	others
O=C(NN1C(=O)/C(=C\c2ccc(O)c([N+](=O)[O-])c2)SC1=S)c1ccccc1Cl	48.8*	23.0	28.2	1.2	-2.1	52.5*	53.0*	63.0*	69.7*	11.4	52.8*
CCC/C(C#Cc1cc(OC)cc(OC)c1)=C1/c2ccccc2C(=O)N1c1ccccc1	nt	-0.9	-0.2	1.1	6.5	14.4	nt	nt	nt	nt	nt
NC(=O)c1ccc(NC(=O)COC(=O)/C=C/c2cn(-c3ccccc3)nc2-c2cccnc2)cc1	46.8*	14.7	36.3	3.3	-0.7	50.4*	51.6*	65.7*	37.9	-12.4	18.0
Cc1ccc(NS(=O)(=O)c2ccc(-n3cccn3)cc2)c(Cl)c1	nt	2.7	2.1	nt	nt	-3.5	nt	nt	nt	nt	nt
NC(=O)c1ccc(NC(=O)c2cnc3ccccc3n2)cc1	-1.0	-0.1	-0.2	4.2	5.6	-4.1	nt	nt	nt	nt	nt
Cc1c(O)ccc(/C(Cc2ccc3ccccc3n2)=N\N)c1O	29.1*	12.7	11.6	4.0	-10.2	48.5*	36.2*	47.0*	-3.5	-4.7	-15.7
